Like-named read-outs stand apart in the source and are kept apart here.
Tests used:
[1] = type: in vivo, human; settings: for AUC(0-t): AUC0–t, trapezoidal rule; for clearance: CL, healthy adult volunteers
Outline: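 Healthy adult volunteers, randomized open-label two-period crossover: a single 6 mg/kg dose given as a 30 min iv infusion and as a 2 min iv injection, with a 5 day washout. Heparinized blood was drawn predose, immediately after dosing and up to 36 h after dosing ended. Total plasma drug was measured by HPLC (LLOQ 3 mg/L). Non-compartmental trapezoidal AUC was computed. The injection:infusion ratio (95% CI) came from ANOVA of log-transformed values.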

[2] = independent of the daptomycin concentration; cited from earlier work
[3] = Study 1: safety and tolerability; type: in vivo, human; settings: Study 1, 6 mg/kg
Outline: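 Healthy adult volunteers in a randomized, open-label, single-dose, two-period crossover. Each received test compound 6 mg/kg as a 30 min iv infusion and as a 2 min peripheral iv injection by syringe driver, in random order, with a 5-day washout. The investigator graded AEs for relatedness (not, unlikely, possibly, probably related) and severity (mild/moderate/severe). Tabulated AEs were possibly or probably related. Follow-up was 1–11 days post-dose.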

[4] = Study 2: single- and multiple-dose pharmacokinetics of the 2 min iv injection; type: in vivo, human; settings: for Ratio of 6 mg/kg:4 mg/kg daptomycin (95% CI), AUC0–tau (dose-normalized) / Ratio of 6 mg/kg:4 mg/kg daptomycin (95% CI), Ae0–tau (dose-normalized), cumulative amount of unchanged daptomycin excreted in urine / Ratio of 6 mg/kg:4 mg/kg daptomycin (95% CI), CL / Ratio of 6 mg/kg:4 mg/kg daptomycin (95% CI), Cmax (dose-normalized): 6 mg/kg n = 12, 4 mg/kg n = 8, 2 min iv injection; for clearance: CL
Outline: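 Healthy adults were randomized single-blind to 6 or 4 mg/kg test compound or placebo as a 2 min peripheral iv injection by syringe driver, once daily for 7 days. Heparinized blood was drawn on days 1 and 7, from predose to 24 h after injection start, plus 36 and 48 h on day 7. Total plasma drug was measured by HPLC (LLOQ 3 mg/L). Non-compartmental analysis gave AUC by the trapezoidal rule and CL, reported as arithmetic means.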

[5] = Study 1, 2 min iv injection relative to 30 min iv infusion, 6 mg/kg, ANOVA of log-transformed values, n = 15
[6] = Study 2, day 1, geometric mean ratio
[7] = Study 2, day 7, 6 mg/kg 2 min iv injection once daily, plasma, arithmetic mean (SD), n = 12, SD
[8] = Study 2, day 7, geometric mean ratio

SMILES: CCCCCCCCCC(=O)N[C@@H](Cc1c[nH]c2ccccc12)C(=O)N[C@H](CC(N)=O)C(=O)N[C@@H](CC(=O)O)C(=O)N[C@@H]1C(=O)NCC(=O)N[C@@H](CCCN)C(=O)N[C@@H](CC(=O)O)C(=O)N[C@H](C)C(=O)N[C@@H](CC(=O)O)C(=O)NCC(=O)N[C@H](CO)C(=O)N[C@@H]([C@H](C)CC(=O)O)C(=O)N[C@@H](CC(=O)c2ccccc2N)C(=O)O[C@@H]1C [daptomycin]
- 95% CI for the ratio of the geometric means, AUC0–t [1, 5]: 0.8709–1.0055
- 95% CI for the ratio of the geometric means, AUC0–∞ [1, 5]: 0.9007–1.0117
- 95% CI for the ratio of the geometric means, Cmax [1, 5]: 0.9588–1.1719
- t1/2 ([1]; Study 1, single 6 mg/kg dose, 30 min iv infusion, plasma, HPLC, non-compartmental, harmonic mean (SD), n = 15, SD): 8.7 (0.9) h
- AUC(0-t) ([1]; both, human, plasma, iv, 6 mg/kg, Study 1, single 6 mg/kg dose, 2 min iv injection, HPLC, arithmetic mean (SD), n = 15, not dose-normalized, SD): 626 µg·h/mL
- AUC(0-t) ([1]; both, human, plasma, iv, 6 mg/kg, Study 1, single 6 mg/kg dose, 30 min iv infusion, HPLC, arithmetic mean (SD), n = 15, not dose-normalized, SD): 670 µg·h/mL
- AUC(0-inf) ([1]; both, human, plasma, iv, 6 mg/kg, AUC0–∞, Study 1, single 6 mg/kg dose, 2 min iv injection, HPLC, arithmetic mean (SD), n = 15, not dose-normalized, SD): 691 µg·h/mL
- clearance ([1]; both, human, plasma, iv, 6 mg/kg, Study 1, single 6 mg/kg dose, 2 min iv injection, HPLC, non-compartmental, arithmetic mean (SD), n = 15, SD): 0.148 mL/min/kg
- clearance ([1]; both, human, plasma, iv, 6 mg/kg, Study 1, single 6 mg/kg dose, 30 min iv infusion, HPLC, non-compartmental, arithmetic mean (SD), n = 15, SD): 0.138 mL/min/kg
- Cmax ([1]; both, human, plasma, iv, 6 mg/kg, Cmax, Study 1, single 6 mg/kg dose, 30 min iv infusion, HPLC, arithmetic mean (SD), n = 15, not dose-normalized, SD): 88.4 µg/mL
- Vd ([1]; both, human, plasma, iv, 6 mg/kg, SD): 0.113 L/kg
- protein bound [2]: 90–93%
- local tolerability reaction: mild tenderness ([3]; 2 min iv injection group): one subject
- Subjects with at least one adverse event possibly or probably related to study drug: Any adverse event ([3]; 2 min iv injection, n = 16): 4 (25) n (%)
- Subjects with related adverse event: Gastrointestinal disorders ([3]; 2 min iv injection, n = 16): 1 (6) n (%)
- Subjects with related adverse event: Infections and infestations ([3]; 2 min iv injection, n = 16): 1 (6) n (%)
- Subjects with related adverse event: Nervous system disorders ([3]; 2 min iv injection, n = 16): 1 (6) n (%)
- Subjects with related adverse event: fatigue ([3]; 2 min iv injection, n = 16): 1 (6) n (%)
- Subjects with related adverse event: headache ([3]; 2 min iv injection, n = 16): 1 (6) n (%)
- Subjects with related adverse event: nausea ([3]; 2 min iv injection, n = 16): 1 (6) n (%)
- Subjects with related adverse event: urinary tract infection ([3]; 2 min iv injection, n = 16): 1 (6) n (%)
- local tolerability reaction: mild tenderness ([3]; 30 min iv infusion group): two subjects
- local tolerability reaction: pain ([3]; 30 min iv infusion group): one subject
- Subjects with at least one adverse event possibly or probably related to study drug: Any adverse event ([3]; 30 min iv infusion, n = 15): 2 (13) n (%)
- Subjects with related adverse event: Gastrointestinal disorders ([3]; 30 min iv infusion, n = 15): 0 n (%)
- Subjects with related adverse event: Infections and infestations ([3]; 30 min iv infusion, n = 15): 2 (13) n (%)
- Subjects with related adverse event: Nervous system disorders ([3]; 30 min iv infusion, n = 15): 0 n (%)
- Subjects with related adverse event: fatigue ([3]; 30 min iv infusion, n = 15): 0 n (%)
- Subjects with related adverse event: headache ([3]; 30 min iv infusion, n = 15): 0 n (%)
- Subjects with related adverse event: nausea ([3]; 30 min iv infusion, n = 15): 0 n (%)
- Subjects with related adverse event: urinary tract infection ([3]; 30 min iv infusion, n = 15): 2 (13) n (%)
- serious or severe AEs or deaths ([3]; both regimens): no serious or severe AEs or deaths were reported
- tolerability ([3]; both regimens): well tolerated
- total AEs reported ([3]; both regimens, 16 subjects): 21
- AEs of mild severity ([3]; both regimens, of 21 AEs): Nineteen
- steady-state concentrations achieved by ([4]; Study 2, both treatment groups (6 mg/kg and 4 mg/kg), 2 min iv injection once daily, data not shown): third daily dose
- AUC0–∞ ([4]; Study 2, day 1, 6 mg/kg 2 min iv injection, healthy adult volunteers, plasma, HPLC, non-compartmental, arithmetic mean (SD), n = 12, SD): 690.37 (68.83) mg·h/L
- CL ([4]; Study 2, day 1, 6 mg/kg 2 min iv injection, plasma, arithmetic mean (SD), n = 12, SD): 0.0088 (0.0009) L/h/kg
- Ratio of 6 mg/kg:4 mg/kg daptomycin (95% CI), AUC0–tau (dose-normalized) [4, 6]: 1.02 (0.87–1.2)
- Ratio of 6 mg/kg:4 mg/kg daptomycin (95% CI), Ae0–tau (dose-normalized), cumulative amount of unchanged daptomycin excreted in urine [4, 6]: 0.95 (0.72–1.25)
- Ratio of 6 mg/kg:4 mg/kg daptomycin (95% CI), CL [4, 6]: 1.00 (0.85–1.18)
- Ratio of 6 mg/kg:4 mg/kg daptomycin (95% CI), Cmax (dose-normalized) [4, 6]: 1.14 (0.97–1.3)
- V [4, 7]: 0.107 (0.011) L/kg
- t1/2 [4, 7]: 8.65 (0.63) h
- Ratio of 6 mg/kg:4 mg/kg daptomycin (95% CI), AUC0–tau (dose-normalized) [4, 8]: 0.99 (0.87–1.12)
- Ratio of 6 mg/kg:4 mg/kg daptomycin (95% CI), Ae0–tau (dose-normalized), cumulative amount of unchanged daptomycin excreted in urine [4, 8]: 0.88 (0.69–1.11)
- Ratio of 6 mg/kg:4 mg/kg daptomycin (95% CI), CL [4, 8]: 1.01 (0.9–1.15)
- Ratio of 6 mg/kg:4 mg/kg daptomycin (95% CI), Cmax (dose-normalized) [4, 8]: 0.97 (0.82–1.16)
- clearance ([4]; both, human, plasma, iv, 4 mg/kg, Study 2, day 1, 4 mg/kg 2 min iv injection, plasma, arithmetic mean (SD), n = 8, SD): 0.15 mL/min/kg
- clearance ([4]; both, human, plasma, iv, 4 mg/kg, Study 2, day 7, 4 mg/kg 2 min iv injection once daily, plasma, arithmetic mean (SD), n = 8, SD): 0.143 mL/min/kg
- Cmax ([4]; both, human, plasma, iv, 4 mg/kg, Cmax, Study 2, day 1, 4 mg/kg 2 min iv injection, plasma, HPLC, arithmetic mean (SD), n = 8, SD): 56.8 µg/mL

Reference: article PMC2692502 (Journal of Antimicrobial Chemotherapy, 2009)
